# Where a SMILES comes first, the peptide text is derived from it. The star is where a group is joined. X1 = C[C@H]1c2ccc(N*)c(O)c2C(=O)C2=C(O)[C@]3(O)C(O)=C(C(N)=O)C(=O)[C@@H](N(C)C)C3[C@@H](O)C21
# Columns and labels:
# Assay type in all cases: functional
# Escherichia coli [1] = experiment: In vitro antibacterial activity was measured on gram negative bacteria Escherichia coli UBMS 90-5 sensitive cell lines
# Procedure, shortened: (§1)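 MIC by agar dilution on Mueller-Hinton II agar; inoculum (1–5) × 10^5 CFU/mL; antibiotic range 32–0.004 μg/mL; plates incubated 18 h at 35 °C in forced-air incubator. MIC taken as lowest concentration inhibiting growth. Tetracycline, minocycline and doxycycline run as standards in each assay.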
# Staphylococcus aureus [2] = experiment: In vitro antibacterial activity was measured on gram positive bacteria Staphylococcus aureus smith cell lines; procedure, shortened: as §1
# Staphylococcus aureus [3] = experiment: In vitro antibacterial activity was measured on gram positive bacteria Staphylococcus aureus UBMS 90-1 tet-M (ribosomal protection) cell lines; procedure, shortened: as §1
# Escherichia coli [4] = experiment: In vitro antibacterial activity was measured on gram negative bacteria Escherichia coli UBMS 90-4 tet-M (ribosomal protection) cell lines
# Procedure, shortened: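 Agar dilution MIC on Mueller-Hinton II agar. Inoculum (1–5) × 10^5 CFU/mL, drug range 32–0.004 μg/mL. Plates incubated 18 h at 35 °C in a forced-air incubator. MIC is the lowest concentration that inhibits growth. The strain panel covered tetracycline-sensitive and -resistant strains. Tetracycline, minocycline and doxycycline were run as standards in each assay.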
# Staphylococcus aureus [5] = experiment: In vitro antibacterial activity was measured on gram positive bacteria Staphylococcus aureus UBMS 90-3 sensitive cell lines; procedure, shortened: as §1
# Escherichia coli [6] = experiment: In vitro antibacterial activity was measured on gram negative bacteria Escherichia coli J3272 tet-C(efflux resistance) cell lines
# Escherichia coli [7] = experiment: In vitro antibacterial activity was measured on gram negative bacteria Escherichia coli PRP-1 tet-a(efflux resistance) cell lines
# Staphylococcus aureus [8] = experiment: In vitro antibacterial activity was measured on gram positive bacteria Staphylococcus aureus UBMS 88-7 tet-k(efflux resistance) cell lines
# Escherichia coli [9] = experiment: In vitro antibacterial activity was measured on gram negative bacteria Escherichia coli UBMS 88-1 tet-B(efflux resistance) cell lines
Compound,MIC (Escherichia coli [1]) [µg/mL],MIC (Staphylococcus aureus [2]) [µg/mL],MIC (Staphylococcus aureus [3]) [µg/mL],MIC (Escherichia coli [4]) [µg/mL],MIC (Staphylococcus aureus [5]),MIC (Escherichia coli [6]) [µg/mL],MIC (Escherichia coli [7]) [µg/mL],MIC (Staphylococcus aureus [8]) [µg/mL],MIC (Escherichia coli [9]) [µg/mL]
CCCCCCCCCC(=O)Nc1ccc2c(c1O)C(=O)C1=C(O)[C@]3(O)C(O)=C(C(N)=O)C(=O)[C@@H](N(C)C)C3[C@@H](O)C1[C@H]2C (stereo partly drawn),> 32,> 32,> 32,> 32,16 µg/mL,,,,
C[C@H]1c2ccc(NC(=O)CN3CCCC3)c(O)c2C(=O)C2=C(O)[C@]3(O)C(O)=C(C(N)=O)C(=O)[C@@H](N(C)C)C3[C@@H](O)C21 (stereo partly drawn),0.5,0.5,1,0.25,0.25 µg/mL,1,2,4,
C[C@H]1c2ccc(NC(=O)CN)c(O)c2C(=O)C2=C(O)[C@]3(O)C(O)=C(C(N)=O)C(=O)[C@@H](N(C)C)C3[C@@H](O)C21 (stereo partly drawn),8,8,16,8,4 µg/mL,> 32,> 32,> 32,
C[C@H]1c2ccc(NC(=O)[C@@H](N)Cc3c[nH]c4ccccc34)c(O)c2C(=O)C2=C(O)[C@]3(O)C(O)=C(C(N)=O)C(=O)[C@@H](N(C)C)C3[C@@H](O)C21 (stereo partly drawn),8,1,4,4,2 µg/mL,32,16,16,
C[C@H]1c2ccc(NC(=O)[C@@H](N)CCCCN)c(O)c2C(=O)C2=C(O)[C@]3(O)C(O)=C(C(N)=O)C(=O)[C@@H](N(C)C)C3[C@@H](O)C21 (stereo partly drawn),> 32,> 32,> 32,> 32,> 32 µg/mL,,,16,
CC(=O)Nc1ccc2c(c1O)C(=O)C1=C(O)[C@]3(O)C(O)=C(C(N)=O)C(=O)[C@@H](N(C)C)C3[C@@H](O)C1[C@H]2C (stereo partly drawn),8,0.5,> 32,32,0.25 µg cm··-2,,,,
CCCCNCC(=O)Nc1ccc2c(c1O)C(=O)C1=C(O)[C@]3(O)C(O)=C(C(N)=O)C(=O)[C@@H](N(C)C)C3[C@@H](O)C1[C@H]2C (stereo partly drawn),0.5,0.5,4,1,0.25 µg/mL,,4,8,
CC(C)C[C@H](NC(=O)[C@@H](N)CC(C)C)C(=O)Nc1ccc2c(c1O)C(=O)C1=C(O)[C@]3(O)C(O)=C(C(N)=O)C(=O)[C@@H](N(C)C)C3[C@@H](O)C1[C@H]2C (stereo partly drawn),> 32,8,4,> 32,4 µg/mL,,,32,
C[C@H]1c2cccc(O)c2C(=O)C2=C(O)[C@]3(O)C(O)=C(C(N)=O)C(=O)[C@@H](N(C)C)[C@@H]3[C@@H](O)C21 (stereo partly drawn),1,0.12,8,> 32,0.12 µg/mL,16,16,,32
C[C@H]1c2ccc(NC(=O)[C@@H](N)CCC(=O)O)c(O)c2C(=O)C2=C(O)[C@]3(O)C(O)=C(C(N)=O)C(=O)[C@@H](N(C)C)C3[C@@H](O)C21 (stereo partly drawn),> 32,> 32,> 32,> 32,32 µg/mL,,,,
CN(C)[C@@H]1C(O)=C(C(N)=O)C(=O)[C@@]2(O)C(O)=C3C(=O)c4c(O)cccc4C[C@H]3C[C@@H]12 [SANCYCLINE],2,0.25,2,16,0.25 µg/mL,4,8,4,
C[C@H]1c2ccc(NC(=O)[C@@H](N)CCC(N)=O)c(O)c2C(=O)C2=C(O)[C@]3(O)C(O)=C(C(N)=O)C(=O)[C@@H](N(C)C)C3[C@@H](O)C21 (stereo partly drawn),16,4,> 32,> 32,1 µg/mL,,,32,
COC(=O)Nc1ccc2c(c1O)C(=O)C1=C(O)[C@]3(O)C(O)=C(C(N)=O)C(=O)[C@@H](N(C)C)C3[C@@H](O)C1[C@H]2C (stereo partly drawn),> 32,0.06,16,> 32,0.06 µg/mL,,,4,
CC(C)C[C@@H](N)C(=O)Nc1ccc2c(c1O)C(=O)C1=C(O)[C@]3(O)C(O)=C(C(N)=O)C(=O)[C@@H](N(C)C)C3CC1C2 (stereo partly drawn),8,8,16,8,8 µg/mL,,,,
CC(C)C[C@@H](N)C(=O)Nc1ccc2c(c1O)C(=O)C1=C(O)[C@]3(O)C(O)=C(C(N)=O)C(=O)[C@@H](N(C)C)C3[C@@H](O)C1[C@H]2C (stereo partly drawn),8,2,> 32,4,2 µg/mL,16,,16,
CC(C)C[C@H](N)C(=O)NCC(=O)Nc1ccc2c(c1O)C(=O)C1=C(O)[C@]3(O)C(O)=C(C(N)=O)C(=O)[C@@H](N(C)C)C3[C@@H](O)C1[C@H]2C (stereo partly drawn),> 32,16,> 32,> 32,> 32 µg/mL,,,,
CC(C)C(=O)Nc1ccc2c(c1O)C(=O)C1=C(O)[C@]3(O)C(O)=C(C(N)=O)C(=O)[C@@H](N(C)C)C3[C@@H](O)C1[C@H]2C (stereo partly drawn),> 32,1,> 32,> 32,0.5 µg/mL,,,,16
CNCC(=O)Nc1ccc2c(c1O)C(=O)C1=C(O)[C@]3(O)C(O)=C(C(N)=O)C(=O)[C@@H](N(C)C)C3[C@@H](O)C1[C@H]2C (stereo partly drawn),8,8,8,4,4 µg/mL,> 32,> 32,> 32,
C[C@H]1c2ccc(NC(=O)[C@H](Cc3ccccc3)N(C)C)c(O)c2C(=O)C2=C(O)[C@]3(O)C(O)=C(C(N)=O)C(=O)[C@@H](N(C)C)C3[C@@H](O)C21 (stereo partly drawn),32,4,2,16,1 µg/mL,,,,
CN(C)c1ccc(O)c2c1CC1C[C@H]3[C@H](N(C)C)C(=O)C(C(N)=O)=C(O)[C@@]3(O)C(=O)C1=C2O (stereo partly drawn),1,0.12,4,> 32,0.06 µg/mL,,,,
C[C@H]1c2ccc(NC(=O)CN3CCCCC3)c(O)c2C(=O)C2=C(O)[C@]3(O)C(O)=C(C(N)=O)C(=O)[C@@H](N(C)C)C3[C@@H](O)C21 (stereo partly drawn),0.5,0.25,1,1,0.12 µg/mL,,2,,
CC(C)C[C@H](NC(=O)CN)C(=O)Nc1ccc2c(c1O)C(=O)C1=C(O)[C@]3(O)C(O)=C(C(N)=O)C(=O)[C@@H](N(C)C)C3[C@@H](O)C1[C@H]2C (stereo partly drawn),> 32,16,> 32,> 32,> 32 µg/mL,,,,
C[C@H]1c2ccc(NC=O)c(O)c2C(=O)C2=C(O)[C@]3(O)C(O)=C(C(N)=O)C(=O)[C@@H](N(C)C)C3[C@@H](O)C21 (stereo partly drawn),2,0.12,> 32,> 32,0.12 µg/mL,,,,
CC(C)C[C@H](NC(=O)[C@H](CC(C)C)NC(=O)[C@H](CC(C)C)NC(=O)[C@@H](N)CC(C)C)C(=O)Nc1ccc2c(c1O)C(=O)C1=C(O)[C@]3(O)C(O)=C(C(N)=O)C(=O)[C@@H](N(C)C)C3[C@@H](O)C1[C@H]2C (stereo partly drawn) (H-LLLL-X1),> 32,16,> 32,> 32,32 µg/mL,,,,
